Measured values gathered from unrelated publications.
Each line is one published result; the experiments were not run side by side.
Target: MAP kinase-activated protein kinase 5 (MAPKAPK5, Homo sapiens, UniProt Q8IW41)
Sequence (Q8IW41 1-473, as in one of the studies): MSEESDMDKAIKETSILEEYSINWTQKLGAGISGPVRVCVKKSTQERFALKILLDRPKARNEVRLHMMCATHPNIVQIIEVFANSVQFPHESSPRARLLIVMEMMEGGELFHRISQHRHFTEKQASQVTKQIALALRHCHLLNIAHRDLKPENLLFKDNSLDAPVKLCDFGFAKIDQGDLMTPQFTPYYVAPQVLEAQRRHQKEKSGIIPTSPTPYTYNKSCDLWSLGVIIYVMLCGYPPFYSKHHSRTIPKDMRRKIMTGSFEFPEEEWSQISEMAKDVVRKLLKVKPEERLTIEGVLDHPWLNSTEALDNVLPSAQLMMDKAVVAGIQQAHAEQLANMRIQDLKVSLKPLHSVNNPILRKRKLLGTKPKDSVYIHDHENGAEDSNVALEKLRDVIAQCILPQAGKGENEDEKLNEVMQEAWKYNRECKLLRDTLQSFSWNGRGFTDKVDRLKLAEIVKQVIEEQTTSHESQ

SMILES | read-out | method | tested at | remaining binding
C[C@@H]1CCN(c2nccc(-c3cnn4ncccc34)n2)C1 | binding |  | 1 µM | 69%
O=C(Nc1c[nH]nc1C(=O)NC1CCNCC1)c1cc(F)cc(F)c1 | binding | competition with immobilised ligand | 1 µM | 94%
N[C@@H]1CCN(c2nccc(-c3cnn4ncccc34)n2)C1 | binding |  | 1 µM | 100%
CS(=O)(=O)c1cc(C2(NC(=O)c3cncc4c3cnn4-c3ccc(F)cc3)CC2)ccn1 | cell-free assay | competition with immobilised ligand | 1 µM | 87%
CN(C)c1nccc(-c2cnc3ncccn23)n1 | binding |  | 1 µM | 93%
O=C(Nc1ccc(Oc2ccc(F)cc2)cc1)N1CCc2ncccc2[C@H]1c1ccc(F)cc1 | cell-free assay | competition with immobilised ligand | 1 µM | 75%
COc1ncc2cc3ccccc3nc2c1C#N | cell-free assay | competition with immobilised ligand | 5 µM | 83%
O=C(c1ccc(Nc2ncc(Cl)c(-c3ccc(Cl)s3)n2)cc1)N1CCC(N2CCCC2)CC1 | binding | competition with immobilised ligand | 1 µM | 100%
C=CC(=O)N1CCC(C(=O)NCC(=O)N2CCN(c3nc(-c4cnc(N)nc4C(F)F)nc(N4CCOCC4)n3)CC2)CC1 | binding | competition with immobilised ligand | 1 µM | 92%
COc1cnc(Nc2cccc(S(N)(=O)=O)c2)nc1N1CCN(c2ccccc2)CC1 | binding | competition with immobilised ligand | 1 µM | 96%
c1cncc(-c2cccc(Nc3nccc(NC4CCCCC4)n3)c2)c1 | binding | competition with immobilised ligand | 10 µM | 100%
C[C@H](c1cccc(C#N)c1)n1cc(Cl)cc(C(N)=O)c1=N | cell-free assay | competition with immobilised ligand | 1 µM | 84%
FC(F)(F)Oc1cccc(-c2cnc3ccc(-c4ccncc4)nn23)c1 | cell-free assay | competition with immobilised ligand | 5 µM | 71%
O=C(c1ccc(Nc2ncc(Cl)c(-c3cc4ccccc4s3)n2)cc1)N1CCC(N2CCCC2)CC1 | binding | competition with immobilised ligand | 1 µM | 80%
CN(C(=O)c1ccccc1)c1cc(N(C)c2ccc3c(c2)CCc2ccc(C(=O)NCCN4CCOCC4)cc2C3=O)ccc1F | cell-free assay | competition with immobilised ligand | 1 µM | 100%
c1cnn2ncc(-c3ccnc(N4CCC45COC5)n3)c2c1 | binding |  | 1 µM | 74%
CNC(=O)[C@@H]1CC[C@@H](n2c(-c3ccc4cnccc4c3)nc3ccc(C(=O)NCc4cccc(C(N)=O)c4)cc32)C1 | binding | competition with immobilised ligand | 1 µM | 100%
Cc1cnn2ncc(-c3ccnc(N(C)C)n3)c2c1 | binding |  | 1 µM | 77%
CCS(=O)(=O)c1cc2cc(C[C@](O)(CC(C)(C)c3ccc(F)cc3C(N)=O)C(F)(F)F)[nH]c2cn1 | cell-free assay | competition with immobilised ligand | 1 µM | 93%
